Key:
Set-up in all cases: dose 5 mg/kg, dosed compound name [14C]CS-1036, route oral
Settings in all cases: in vivo
[1] = test system: Liver; assay: Drug uptake in albino F344/DuCrlCrlj rat liver assessed as ng equivalent of CS-1036 at 5 mg/kg, po after 168 hrs by liquid scintillation counting; type: ADME, organism-based
[2] = test system: Harderian gland; assay: Drug uptake in albino F344/DuCrlCrlj rat harderian gland at 5 mg/kg, po after 24 hrs by liquid scintillation counting; type: ADME, organism-based
[3] = test system: Spleen; assay: Drug uptake in albino F344/DuCrlCrlj rat spleen at 5 mg/kg, po after 168 hrs by liquid scintillation counting; type: ADME, organism-based
[4] = test system: Lung; assay: Drug uptake in albino F344/DuCrlCrlj rat lung at 5 mg/kg, po after 336 hrs by liquid scintillation counting; type: ADME, organism-based
[5] = test system: Cerebrum; assay: Drug uptake in albino F344/DuCrlCrlj rat cerebrum at 5 mg/kg, po after 168 hrs by liquid scintillation counting; type: ADME, organism-based
Outline: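 Single oral [14C]CS-1036 at 5 mg/kg was given to male rats (159–167 g; n = 3). Cerebrum was collected after aortic bleeding at 1, 4, 8, 24, 72, 168 or 336 h, weighed, and homogenized in 2 volumes of saline. A 0.5 ml aliquot was solubilized in Soluene-350 and counted by LSC with external-standard correction. Results are in ng equivalent/g tissue from specific activity and sample weight.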

[6] = test system: Zone of skin; assay: Drug uptake in albino F344/DuCrlCrlj rat skin at 5 mg/kg, po after 168 hrs by liquid scintillation counting; type: ADME, organism-based
[7] = test system: Large intestine; assay: Drug uptake in albino F344/DuCrlCrlj rat large intestine assessed as ng equivalent of CS-1036 at 5 mg/kg, po after 4 hrs by liquid scintillation counting; type: ADME, organism-based
[8] = test system: Large intestine; assay: Drug uptake in albino F344/DuCrlCrlj rat large intestine assessed as ng equivalent of CS-1036 at 5 mg/kg, po after 1 hr by liquid scintillation counting; type: ADME, organism-based
[9] = Drug uptake in albino F344/DuCrlCrlj rat skeletal muscle at 5 mg/kg, po after 8 hrs by liquid scintillation counting; type: ADME, organism-based, Muscle tissue
[10] = test system: Spleen; assay: Drug uptake in albino F344/DuCrlCrlj rat spleen at 5 mg/kg, po after 8 hrs by liquid scintillation counting; type: ADME, organism-based
[11] = test system: Harderian gland; assay: Drug uptake in albino F344/DuCrlCrlj rat harderian gland assessed as ng equivalent of CS-1036 at 5 mg/kg, po after 8 hrs by liquid scintillation counting; type: ADME, organism-based
[12] = test system: Aorta; assay: Drug uptake in albino F344/DuCrlCrlj rat aorta at 5 mg/kg, po after 1 hr by liquid scintillation counting; type: ADME, organism-based
[13] = test system: Spleen; assay: Drug uptake in albino F344/DuCrlCrlj rat spleen at 5 mg/kg, po after 4 hrs by liquid scintillation counting; type: ADME, organism-based

SMILES: C[C@H]1O[C@@H](O[C@H]2[C@H](O)[C@@H](O)[C@@H](O[14C@H]3[14C@H](O)[14CH2]N[14C@@H]3[14CH2]O)O[C@@H]2CO)[C@H](O)[C@@H](O)[C@@H]1O
- Radiolabel recovery [1]: 9.1 ngequiv/g
- Radiolabel recovery [2]: 290 ngequiv/g
- Radiolabel recovery [3]: 18.3 ngequiv/g
- Radiolabel recovery [4]: 8.43 ngequiv/g
- Radiolabel recovery [5]: 6.2 ngequiv/g
- Radiolabel recovery [6]: 53.3 ngequiv/g
- Radiolabel recovery [7]: 6620 ngequiv/g
- Radiolabel recovery [8]: 1080 ngequiv/g
- Radiolabel recovery [9]: 32.2 ngequiv/g
- Radiolabel recovery [10]: 84.8 ngequiv/g
- Radiolabel recovery [11]: 24.5 ngequiv/g
- Radiolabel recovery [12]: 50.6 ngequiv/g
- Radiolabel recovery [13]: 35.1 ngequiv/g

— ChEMBL document CHEMBL3526002, “Tissue distribution and identification of radioactivity components at elimination phase after oral administration of [¹⁴C]CS-1036, an α-amylase inhibitor, to rats” (Drug Metab Dispos, 2013)
